Measurements: ChEMBL document CHEMBL4020726, “Discovery of 2-((4,6-dimethylpyrimidin-2-yl)thio)-N-phenylacetamide derivatives as new potent and selective human sirtuin 2 inhibitors” (Eur J Med Chem, 2017)
pIC50: −log10 of the molar value. Calls of active or inactive are those of the source. The calls are words filed in the database; no cut-off is given here.

Legend:
[1] = target: T1, NAD-dependent protein deacetylase sirtuin-2 (Homo sapiens) (UniProt Q8IXJ6); test: Inhibition of human SIRT2 at 5 uM
T1 sequence (whole entry): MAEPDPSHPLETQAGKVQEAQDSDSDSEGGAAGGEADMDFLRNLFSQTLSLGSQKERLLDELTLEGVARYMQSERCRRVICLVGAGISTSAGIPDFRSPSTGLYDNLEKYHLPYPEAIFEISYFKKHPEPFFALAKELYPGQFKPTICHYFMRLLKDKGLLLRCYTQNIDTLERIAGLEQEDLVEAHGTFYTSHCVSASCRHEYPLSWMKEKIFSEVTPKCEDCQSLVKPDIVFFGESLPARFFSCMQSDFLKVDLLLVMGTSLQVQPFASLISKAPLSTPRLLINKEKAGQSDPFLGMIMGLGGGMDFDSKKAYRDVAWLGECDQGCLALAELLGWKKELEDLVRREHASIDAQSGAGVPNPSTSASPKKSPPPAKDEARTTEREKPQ

[2] = target: T1, NAD-dependent protein deacetylase sirtuin-2 (Homo sapiens); test: Inhibition of human SIRT2 at 50 uM
[3] = system: MCF7; test: Growth inhibition of human MCF7 cells at 50 uM after 120 hrs by MTT assay; assay type: functional
Method in brief: (§1)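 MCF-7 cells were kept in high-glucose DMEM with 10% FBS and penicillin/streptomycin, split at 80–90% confluency and used within 10 passages. They were seeded at 3000 cells/well, grown 24 h, then exposed for 120 h at 37°C, 5% CO2 (final DMSO 1% v/v). MTT formazan was dissolved in acidified 20% SDS and read at 570 nm. Triplicates; experiments repeated at least twice.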

[4] = Growth inhibition of human HL7702 cells at 100 uM after 120 hrs by MTT assay; assay type: cell-based; conditions: HL7702 (L02) cells, read-out: GI
[5] = target: T2, NAD-dependent protein deacetylase sirtuin-3, mitochondrial (Homo sapiens, UniProt Q9NTG7); test: Inhibition of SIRT3 (unknown origin)
T2 sequence (Q9NTG7 whole entry): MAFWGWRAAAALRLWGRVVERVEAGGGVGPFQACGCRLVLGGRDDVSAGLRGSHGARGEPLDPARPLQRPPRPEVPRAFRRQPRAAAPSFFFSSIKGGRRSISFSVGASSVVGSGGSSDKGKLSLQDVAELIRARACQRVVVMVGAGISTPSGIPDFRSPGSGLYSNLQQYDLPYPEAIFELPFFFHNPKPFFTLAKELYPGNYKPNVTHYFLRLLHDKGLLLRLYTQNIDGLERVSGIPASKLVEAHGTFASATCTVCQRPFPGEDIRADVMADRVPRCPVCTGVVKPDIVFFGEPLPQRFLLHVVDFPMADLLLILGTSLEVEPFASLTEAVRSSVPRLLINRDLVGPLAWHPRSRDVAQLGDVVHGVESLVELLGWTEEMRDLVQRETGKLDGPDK

[6] = target: T3, NAD-dependent protein deacetylase sirtuin-1 (Homo sapiens, UniProt Q96EB6); test: Inhibition of SIRT1 (unknown origin)
T3 sequence (Q96EB6 whole entry): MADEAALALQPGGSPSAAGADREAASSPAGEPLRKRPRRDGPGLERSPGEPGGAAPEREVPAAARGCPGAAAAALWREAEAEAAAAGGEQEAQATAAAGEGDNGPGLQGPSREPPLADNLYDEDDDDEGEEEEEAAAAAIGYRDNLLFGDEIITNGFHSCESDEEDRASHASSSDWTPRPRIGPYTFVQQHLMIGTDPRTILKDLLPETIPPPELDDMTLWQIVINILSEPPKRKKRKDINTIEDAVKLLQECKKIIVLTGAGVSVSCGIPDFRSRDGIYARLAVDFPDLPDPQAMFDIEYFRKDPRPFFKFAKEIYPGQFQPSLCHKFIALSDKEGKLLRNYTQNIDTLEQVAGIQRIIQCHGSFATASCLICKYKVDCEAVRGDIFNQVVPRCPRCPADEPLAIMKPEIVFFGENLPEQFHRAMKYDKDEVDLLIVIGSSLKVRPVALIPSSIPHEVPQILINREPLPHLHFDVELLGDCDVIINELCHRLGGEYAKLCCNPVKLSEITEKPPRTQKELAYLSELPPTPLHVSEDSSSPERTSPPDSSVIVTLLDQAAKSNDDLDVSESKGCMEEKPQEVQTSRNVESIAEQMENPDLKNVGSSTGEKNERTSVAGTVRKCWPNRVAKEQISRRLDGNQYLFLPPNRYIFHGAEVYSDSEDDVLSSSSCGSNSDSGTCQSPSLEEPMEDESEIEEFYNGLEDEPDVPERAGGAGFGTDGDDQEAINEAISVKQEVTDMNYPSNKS

[7] = system: MCF7; test: Growth inhibition of human MCF7 cells after 120 hrs by MTT assay; assay type: functional, cell-based; method in brief: as §1

Compound	inhibition [1] [%]	inhibition [2] [%]	further results
Cc1cc(C)nc(SCC(=O)Nc2cccc(COc3ccc4ccccc4c3)c2)n1	59	84	–
Cc1cc(C)nc(SCC(=O)Nc2cccc(COc3ccc(NS(=O)(=O)c4ccccc4)cc3)c2)n1	73	87	–
Cc1cc(C)nc(SCC(=O)Nc2ccc(NCc3ccncc3)cc2)n1	10	43	–
Cc1cc(C)nc(SCC(=O)Nc2cccc(COc3cccc4ccccc34)c2)n1	42	79	–
Cc1cc(C)nc(SCC(=O)Nc2ccc(NCc3cccs3)cc2)n1	15	70	–
Cc1cc(C)nc(SCC(=O)Nc2ccc(OCc3ccccc3)cc2)n1	40	62	–
Cc1cc(C)nc(SCC(=O)Nc2cccc(NCc3ccccc3)c2)n1	64	95	–
Cc1cc(C)nc(SCC(=O)Nc2ccc(COc3ccccc3)cc2)n1	1	24	growth inhibition (GI) [3]: inactive; inhibition at 120 h, 100 µM [4]: 6%
Cc1cc(C)nc(SCC(=O)Nc2ccc(NCc3ccccc3)cc2)n1	9	55	–
Cc1cc(C)nc(SCC(=O)Nc2ccc(CNc3ccccc3)cc2)n1	20	72	–
Cc1cc(C)nc(SCC(=O)Nc2cccc(COc3ccc4[nH]ncc4c3)c2)n1	57	91	–
Cc1cc(C)nc(S(=O)(=O)CC(=O)Nc2ccc(Oc3ccccc3)cc2)n1	-2	21	–
Cc1cc(C)nc(SCC(=O)Nc2cccc(C(O)c3ccccc3)c2)n1 (centres undefined)	18	78	–
Cc1cc(C)nc(SCC(=O)Nc2ccc(Oc3ccccc3)cc2)n1	42	78	–
Cc1cc(C)nc(SCC(=O)Nc2ccc(C(O)c3ccccc3)cc2)n1 (centres undefined)	26	75	–
Cc1cc(C)nc(SCC(=O)Nc2ccc(C(=O)c3ccccc3)cc2)n1	22	74	–
Cc1cc(C)nc(SCC(=O)Nc2cccc(COc3ccc(NS(=O)(=O)C4CC4)cc3)c2)n1	67	95	–
Cc1cc(C)nc(SCC(=O)Nc2cccc(COc3cccc4cccnc34)c2)n1	41	73	–

Compound	inhibition [1] [%]	inhibition [2] [%]	further results
Cc1cc(C)nc(SCC(=O)Nc2cccc(COc3ccccc3)c2)n1	71	96	–
Cc1cc(C)nc(SCC(=O)Nc2cccc(OCc3ccccc3)c2)n1	59	92	–
Cc1cc(C)nc(SCC(=O)Nc2ccc(NCc3ccco3)cc2)n1	17	58	–
Cc1cc(C)nc(SCC(=O)Nc2ccc(Cc3ccccc3)cc2)n1	70	74	–
CC(=O)Nc1ccc(OCc2cccc(NC(=O)CSc3nc(C)cc(C)n3)c2)cc1	62	92	–
O=C(Nc1ccccc1-c1cn2c(CN3CCNCC3)csc2n1)c1cnc2ccccc2n1	–	–	pIC50 [5]: 6.07
CC(=O)Nc1cccc(OCc2cccc(NC(=O)CSc3nc(C)cc(C)n3)c2)c1	68	99	–
Cc1cc(C)nc(SCC(=O)Nc2cccc(C(=O)c3ccccc3)c2)n1	40	89	–
Cc1cc(C)nc([S+]([O-])CC(=O)Nc2ccc(Oc3ccccc3)cc2)n1 (centres undefined)	34	79	–
Cc1cc(C)nc(SCC(=O)Nc2cccc(Nc3ccccc3)c2)n1	61	95	–
Cc1cc(C)nc(SCC(=O)Nc2ccc(Nc3ccccc3)cc2)n1	19	72	–
Cc1cc(C)nc(SCC(=O)Nc2cccc(Oc3ccccc3)c2)n1	49	92	–
Cc1ccc(C(=O)Nc2ccc(S(=O)(=O)O)c3cc(S(=O)(=O)O)cc(S(=O)(=O)O)c23)cc1NC(=O)c1cccc(NC(=O)Nc2cccc(C(=O)Nc3cc(C(=O)Nc4ccc(S(=O)(=O)O)c5cc(S(=O)(=O)O)cc(S(=O)(=O)O)c45)ccc3C)c2)c1	31	73	–
Cc1cc(C)nc(SCC(=O)Nc2cccc(COc3ccc(NC(=O)c4cccs4)cc3)c2)n1	–	–	pIC50 [6]: < 3.52; pIC50 [5]: < 3.52; inhibition of growth at 50 µM ([3]; MCF7, 120 h, read-out: GI): > 50%; growth inhibition (GI) [7]: Dose-dependent effect; inhibition at 120 h, 100 µM [4]: 3%
Cc1cc(C)nc(SCC(=O)Nc2cccc(CNc3ccccc3)c2)n1	49	90	–
Cc1cc(C)nc(SCC(=O)Nc2cccc(NCc3cccs3)c2)n1	60	93	–
Cc1cc(C)nc(SCC(=O)Nc2cccc(Cc3ccccc3)c2)n1	73	96	–
